Laboratory results taken from publication PMC3972754 (European biophysics journal : EBJ, 2013).
Where a name gives a salt, the structure may show the parent alone. Read-outs that look alike come from different tables or passages of the source.

How the values were obtained:
[1] = biological target: T1, cPAH (phenylalanine hydroxylase from Chromobacterium violaceum) (Chromobacterium violaceum, UniProt P30967, S203P); assay: biochemical
[2] = biological target: T2, cPAH (phenylalanine hydroxylase from Chromobacterium violaceum) (Chromobacterium violaceum, UniProt P30967, F258A); assay: biochemical
[3] = biological target: T3, cPAH (phenylalanine hydroxylase from Chromobacterium violaceum) (Chromobacterium violaceum, UniProt P30967); assay: ITC; assay type: binding
T3 sequence (P30967 1-297): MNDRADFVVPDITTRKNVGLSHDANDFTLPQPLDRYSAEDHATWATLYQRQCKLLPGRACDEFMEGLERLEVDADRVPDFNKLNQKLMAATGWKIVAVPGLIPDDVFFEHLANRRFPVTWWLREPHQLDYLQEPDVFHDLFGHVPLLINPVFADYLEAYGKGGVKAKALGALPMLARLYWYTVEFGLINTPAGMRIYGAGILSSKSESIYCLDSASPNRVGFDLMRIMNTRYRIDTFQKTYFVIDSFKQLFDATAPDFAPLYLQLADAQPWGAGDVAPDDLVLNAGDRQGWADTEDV
Procedure, shortened: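 Untagged or GST-cleaved C. violaceum cPAH (WT or point mutants), dialysed overnight against 50 mM HEPES pH 7.4. Amino-acid ligand (1–10 mM) titrated into 50–100 µM protein over 18 × 2 µL injections. Buffer-only reference subtracted; one-site fit; duplicates. Anaerobic variant (argon, 25 °C): apo enzyme reconstituted with 0.5–1.0 mol ferrous ammonium sulfate per mol PAH, plus 200 µM pterin cofactor, equilibrated 15 min.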

[4] = biological target: T4, cPAH (phenylalanine hydroxylase from Chromobacterium violaceum) (Chromobacterium violaceum, UniProt P30967, Y155A); assay: biochemical
[5] = biological target: T5, cPAH (phenylalanine hydroxylase from Chromobacterium violaceum) (Chromobacterium violaceum, UniProt P30967, T254A); assay: biochemical
[6] = biological target: T4, cPAH (phenylalanine hydroxylase from Chromobacterium violaceum); assay: biochemical; remark: listed apart in the source
[7] = biological target: T3, cPAH (phenylalanine hydroxylase from Chromobacterium violaceum); assay: ITC, one-site model; assay type: binding
[8] = biological target: T5, cPAH (phenylalanine hydroxylase from Chromobacterium violaceum); assay: biochemical; remark: listed apart in the source
[9] = biological target: T1, cPAH (phenylalanine hydroxylase from Chromobacterium violaceum); assay: biochemical; remark: listed apart in the source
[10] = biological target: T3, cPAH (phenylalanine hydroxylase from Chromobacterium violaceum); assay: tyrosine formation at […] nm, initial rates; assay type: biochemical; conditions: 20 °C, 0.1 M Na-HEPES pH 7.4, O2 saturated, FeSO4, 350 µM DMPH4
[11] = biological target: T2, cPAH (phenylalanine hydroxylase from Chromobacterium violaceum); assay: biochemical; remark: listed apart in the source

SMILES	Kd [1] [µM]	Kd [2] [µM]	Kd [3] [µM]	Kd [4] [µM]	Kd [5] [µM]	Kd [6] [µM]	Kd [7] [µM]	Kd [8] [µM]	Kd [9] [µM]	Km [10] [µM]	Kd [11] [µM]
C[C@H](O)[C@H](O)[C@H]1CNc2nc(N)[nH]c(=O)c2N1 [BH4, (6R)-5,6,7,8-tetrahydrobiopterin dihydrochloride]	35.2 ± 3.3	29.3 ± 1.6	23.5 ± 1.6	16.2 ± 0.7	43.6 ± 4.2						
N[C@@H](Cc1ccccc1)C(=O)O [phenylalanine]						559 ± 30	24 ± 1.1	376 ± 10	7 ± 0.3	244 ± 40.8	775 ± 44
